Data reported in ChEMBL document CHEMBL1148390, “Structural analysis and optimization of NK(1) receptor antagonists through modulation of atropisomer interconversion properties” (J Med Chem, 2004).

How the values were obtained:
[1] = molecular target: T1, Substance-K receptor (Oryctolagus cuniculus) (UniProt P79218); test: In vitro binding affinity towards Tachykinin receptor 2 using rabbit pulmonary artery tissues
T1 sequence (whole entry): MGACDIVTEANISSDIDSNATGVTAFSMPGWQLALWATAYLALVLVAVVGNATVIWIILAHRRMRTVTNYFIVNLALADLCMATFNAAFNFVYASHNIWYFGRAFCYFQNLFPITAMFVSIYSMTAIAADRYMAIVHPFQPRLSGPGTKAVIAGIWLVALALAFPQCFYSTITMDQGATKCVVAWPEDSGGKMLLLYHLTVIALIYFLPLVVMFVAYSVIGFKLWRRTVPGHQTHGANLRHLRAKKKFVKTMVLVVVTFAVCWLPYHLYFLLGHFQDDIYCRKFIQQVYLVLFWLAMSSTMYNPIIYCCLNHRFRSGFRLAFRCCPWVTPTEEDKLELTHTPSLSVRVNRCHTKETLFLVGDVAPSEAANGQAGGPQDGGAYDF
How it was run: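 Functional antagonism in isolated rabbit pulmonary artery (n = 2–6), reported as pKB. NK1 tested against agonist ASMSP with antagonist at 1 nM, or at 100 nM where antagonism was not purely competitive; NK2 tested against agonist BANK with antagonist at 1 μM. Where antagonism was not purely competitive, activity was taken as percent inhibition = 100 – maximum relaxation as % of control.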

[2] = Maximum plasma concentration was measured in dogs after an oral dose of 10 umol/kg; type: ADME, organism-based, Canis lupus familiaris; set-up: dose 10 umol/kg, route oral; conditions: dog
How it was run: (§1)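 Dogs (n = 3) dosed orally at 10–100 μmol/kg as a solution in 75% polyethylene glycol 400 in normal saline; iv bolus comparison at 1–10 μmol/kg. Blood taken via surgically implanted cannula or by venipuncture over 24 h; plasma analysed for unchanged compound by LC–MS.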

Neuromedin-K receptor = molecular target: T2, Neuromedin-K receptor (Homo sapiens, UniProt P29371); test: In vitro binding affinity towards human Tachykinin receptor 3 was determined by using [125I]MePhe-NKB as a radioligand
T2 sequence (P29371 whole entry): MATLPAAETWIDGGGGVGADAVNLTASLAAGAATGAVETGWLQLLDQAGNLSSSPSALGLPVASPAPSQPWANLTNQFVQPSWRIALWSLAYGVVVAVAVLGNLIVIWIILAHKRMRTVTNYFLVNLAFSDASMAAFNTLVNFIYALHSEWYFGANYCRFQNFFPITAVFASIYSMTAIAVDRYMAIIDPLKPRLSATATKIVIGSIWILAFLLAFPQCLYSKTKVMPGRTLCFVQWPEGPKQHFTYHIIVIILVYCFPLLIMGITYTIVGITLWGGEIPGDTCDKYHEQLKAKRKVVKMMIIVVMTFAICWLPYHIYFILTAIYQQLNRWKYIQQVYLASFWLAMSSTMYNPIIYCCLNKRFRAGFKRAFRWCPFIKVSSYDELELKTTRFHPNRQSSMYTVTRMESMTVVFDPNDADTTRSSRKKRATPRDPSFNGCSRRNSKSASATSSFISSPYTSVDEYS
How it was run: (§2)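 Human tachykinin receptors stably expressed in mouse erythroleukemia (MEL) cells; NK3 construct differs from genomic sequence at AA439 (Cys vs Phe). Radioligand displacement: [3H]SP for NK1, [125I]NKA for NK2, [125I]MePheNKB for NK3; n ≥ 2 determinations.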

Substance-K receptor = molecular target: T3, Substance-K receptor (Homo sapiens, UniProt P21452); test: In vitro binding affinity towards human Tachykinin receptor 2 was determined by using [125I]NKA as a radioligand; how it was run: as §2
T3 sequence (P21452 whole entry): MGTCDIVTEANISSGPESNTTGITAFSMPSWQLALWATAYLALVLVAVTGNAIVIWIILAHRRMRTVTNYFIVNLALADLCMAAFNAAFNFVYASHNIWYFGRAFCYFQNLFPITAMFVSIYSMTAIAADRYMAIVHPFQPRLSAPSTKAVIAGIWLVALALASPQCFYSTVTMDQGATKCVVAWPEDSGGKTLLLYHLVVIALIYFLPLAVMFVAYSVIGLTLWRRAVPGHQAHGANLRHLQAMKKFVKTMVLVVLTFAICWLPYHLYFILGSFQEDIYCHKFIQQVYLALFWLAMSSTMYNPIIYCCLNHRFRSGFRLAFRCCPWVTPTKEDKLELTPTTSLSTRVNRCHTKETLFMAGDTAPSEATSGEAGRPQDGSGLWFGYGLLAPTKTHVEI

[3] = Time for maximum plasma concentration was measured in dogs after an oral dose of 10 uM/kg; type: ADME, organism-based, Canis lupus familiaris; conditions: dog; how it was run: as §1
Substance-P receptor = Substance-P receptor (Homo sapiens, UniProt P25103); test: In vitro binding affinity towards human Tachykinin receptor 1 was determined by using [3H]SP as a radioligand; how it was run: as §2
Substance-P receptor, sequence (P25103 whole entry): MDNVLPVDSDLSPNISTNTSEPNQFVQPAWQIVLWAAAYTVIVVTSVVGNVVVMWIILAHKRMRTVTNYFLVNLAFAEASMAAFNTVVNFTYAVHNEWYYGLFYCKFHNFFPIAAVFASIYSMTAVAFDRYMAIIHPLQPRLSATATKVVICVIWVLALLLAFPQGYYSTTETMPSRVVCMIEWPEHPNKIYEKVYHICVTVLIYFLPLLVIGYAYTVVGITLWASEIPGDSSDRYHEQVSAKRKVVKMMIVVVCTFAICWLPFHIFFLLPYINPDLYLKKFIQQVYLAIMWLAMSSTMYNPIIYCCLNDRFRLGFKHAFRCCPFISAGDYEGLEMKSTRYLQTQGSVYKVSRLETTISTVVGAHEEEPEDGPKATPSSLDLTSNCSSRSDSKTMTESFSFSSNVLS

[4] = Half-life was measured in dogs after an oral dose of 10 uM/kg; type: ADME, organism-based, Canis lupus familiaris; conditions: dog, in vivo; how it was run: as §1
Gerbillinae = test: Percent inhibitory activity against ASMSP induced foot tapping response in gerbils after oral dose of 5 uM/kg; type: functional
How it was run: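 Gerbils given antagonist orally at 5 μmol/kg 6 h before central (CNS) administration of ASMSP (100 pmol). Foot-tapping response compared with vehicle-only control animals; result expressed as percent inhibition.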

[5] = Area under plasma concentration time curve was measured in dogs after an oral dose of 10 uM/kg; type: ADME, organism-based, Canis lupus familiaris; conditions: dog; how it was run: as §1
[6] = Bioavailability was measured in dogs after an oral dose of 10 uM/kg; type: ADME, organism-based, Canis lupus familiaris; conditions: dog, in vivo, read-out: Bioavailabiility; how it was run: as §1
[7] = system: Substance-P receptor (Oryctolagus cuniculus); test: In vitro binding affinity towards Tachykinin receptor 1 was determined using rabbit pulmonary artery tissues

Row | SMILES | pKB [1] | Ki (Substance-K receptor) [nM] | Ki (Substance-P receptor) [nM] | Inhibition (Gerbillinae) [%] | other results
1 | CCc1c(C#N)cc2ccccc2c1C(=O)N(C)C[C@@H](CCN1CCC(c2ccccc2[S@+](C)[O-])CC1)c1ccc(Cl)c(Cl)c1 (stereo in doubt; form 3) [listing 1 of 2 here] | 6.83 | – | – | – | –
2 | CCc1c(C#N)cc2ccccc2c1C(=O)N(C)C[C@@H](CCN1CCC(c2ccccc2[S@+](C)[O-])CC1)c1ccc(Cl)c(Cl)c1 (stereo in doubt; 3) [listing 1 of 2 here] | – | 37 | 1.24 | 33 | Cmax [2]: 662 ng/mL; Ki (Neuromedin-K receptor): 97 nM; Tmax [3]: 4 h; half-life [4]: 5.9 h; AUC [5]: 6130 ng·h/mL; bioavailability [6]: 37.3%
3 | CCc1c(C#N)cc2ccccc2c1C(=O)N(C)C[C@@H](CCN1CCC(c2ccccc2[S@+](C)[O-])CC1)c1ccc(Cl)c(Cl)c1 (stereo in doubt; 3) [listing 2 of 2 here] | 7.31 | – | – | – | –
4 | CN(C[C@@H](CCN1CCC(c2ccccc2[S@+](C)[O-])CC1)c1ccc(Cl)c(Cl)c1)C(=O)c1cc(C#N)cc2ccccc12 | 8.3 | – | – | – | –
5 | CCc1c(C#N)cc2ccccc2c1C(=O)N(C)C[C@@H](CCN1CCC(c2ccccc2[S@+](C)[O-])CC1)c1ccc(Cl)c(Cl)c1 (stereo in doubt; form 1) [listing 1 of 2 here] | – | 23 | 1.71 | 1.4 | –
6 | CCc1c(C#N)cc2ccccc2c1C(=O)N(C)C[C@@H](CCN1CCC(c2ccccc2[S@+](C)[O-])CC1)c1ccc(Cl)c(Cl)c1 (stereo in doubt; form 3) [listing 2 of 2 here] | – | 22 | 2.94 | 0.3 | –
7 | CN(C[C@@H](CCN1CCC(c2ccccc2[S@+](C)[O-])CC1)c1ccc(Cl)c(Cl)c1)C(=O)c1c(-c2ccccc2)c(C#N)cc2ccccc12 | 7.27 | – | – | – | pKB [7]: 7.39
8 | CCc1c(C#N)cc2ccccc2c1C(=O)N(C)C[C@@H](CCN1CCC(c2ccccc2[S@+](C)[O-])CC1)c1ccc(Cl)c(Cl)c1 (stereo in doubt; form 4) | – | 35 | 0.4 | 13 | –
9 | CCc1c(C#N)cc2ccccc2c1C(=O)N(C)C[C@@H](CCN1CCC(c2ccccc2[S@+](C)[O-])CC1)c1ccc(Cl)c(Cl)c1 (stereo in doubt; form 2) [listing 1 of 2 here] | – | 33 | 6.94 | 91 | –
10 | CCCc1c(C#N)cc2ccccc2c1C(=O)N(C)C[C@@H](CCN1CCC(c2ccccc2[S@+](C)[O-])CC1)c1ccc(Cl)c(Cl)c1 | 6.72 | – | – | – | pKB [7]: 7.8
11 | CC(C)Cc1c(C#N)cc2ccccc2c1C(=O)N(C)C[C@@H](CCN1CCC(c2ccccc2[S@+](C)[O-])CC1)c1ccc(Cl)c(Cl)c1 | 6.35 | – | – | – | pKB [7]: 7.23
12 | CCc1c(C#N)cc2ccccc2c1C(=O)N(C)C[C@@H](CCN1CCC(c2ccccc2[S@+](C)[O-])CC1)c1ccc(Cl)c(Cl)c1 (stereo in doubt; form 2) [listing 2 of 2 here] | 6.25 | – | – | – | –
13 | CCc1c(C#N)cc2ccccc2c1C(=O)N(C)C[C@@H](CCN1CCC(c2ccccc2[S@+](C)[O-])CC1)c1ccc(Cl)c(Cl)c1 (stereo in doubt; form 1) [listing 2 of 2 here] | 7.11 | – | – | – | –
14 | Cc1c(C#N)cc2ccccc2c1C(=O)N(C)C[C@@H](CCN1CCC(c2ccccc2[S@+](C)[O-])CC1)c1ccc(Cl)c(Cl)c1 | 7.1 | – | – | – | pKB [7]: 9.06
